# Results reported in ChEMBL document CHEMBL1125629, “Beta-substituted beta-phenylpropionyl chymotrypsins. Structural and stereochemical features in stable acyl enzymes” (J Med Chem, 1991).
# Legend:
# [1] = Deacylation rate constant(Kd fast) was determined by proflavin displacement assay
# Method in brief: (§1)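 Proflavin displacement: ester 90 μM (from DMSO) added to α-chymotrypsin 90 μM and proflavin 9 μM (final) in 0.1 M phosphate pH 7.2 at 25 °C. Return of A466 was followed, and the slope of semilog absorbance versus time gave kd. Racemic esters gave biphasic curves yielding kd(fast) and kd(slow), and their ratio approximates deacylation enantioselectivity.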
# [2] = Deacylation rate constant(Kd slow) was determined by proflavin displacement assay; method in brief: as §1
# [3] = kd ratio measured as the kd(fast)/kd(slow) values; type: ADME; method in brief: as §1
# [4] = Second order rate constant for acylation( ka/Ks); type: ADME
# Method in brief: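 Competitive substrate assay with α-chymotrypsin (25 nM, active-site titrated) in 0.1 M phosphate buffer pH 7.2, 25 °C. MeO-Suc-Ala-Ala-Pro-Phe pNA was at 128 μM with ester at 10–350 μM, DMSO present. A410 followed for up to 300 s, and k_obs came from semilog plots in triplicate. ka and KS were obtained from I0/k_obs versus I0 by Main's equation (KM 50 μM).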
# [5] = Binding constant of the compound
# [6] = Acylation rate constant was determined
SMILES,Kd [1] [s⁻¹],Kd [2] [s⁻¹],Ratio [3],Ratio [4] [M⁻¹ s⁻¹],Ks [5] [µM],Ka [6] [min⁻¹]
N#CCC(CC(=O)Oc1ccc([N+](=O)[O-])cc1)c1ccccc1 (stereo not given),0.15,0.000583,257,–,–,–
C=C(C)C[C@H](CC(=O)O)c1ccccc1,–,3.83e-05,–,–,–,–
CC(=O)C[C@@H](CC(=O)Oc1ccc(C#N)cc1)c1ccccc1,–,–,–,11000,91,58
CC(=O)C[C@H](CC(=O)Oc1ccc(C#N)cc1)c1ccccc1,–,–,–,2000,630,73
CC(=O)CC(CC(=O)Oc1ccc([N+](=O)[O-])cc1)c1ccccc1 (stereo not given),0.0025,6e-05,42,–,–,–
O=CCC(CC(=O)Oc1ccc([N+](=O)[O-])cc1)c1ccccc1 (stereo not given),0.015,8.3e-05,180,–,–,–
CC(C)CC(CC(=O)Oc1ccc([N+](=O)[O-])cc1)c1ccccc1 (stereo not given),0.0016,0.0016,–,–,–,–
CC(=O)OC(CC(=O)Oc1ccc([N+](=O)[O-])cc1)c1ccccc1 (stereo not given),0.00112,0.00017,7,–,–,–
CC(=O)N[C@@H](CC(=O)Oc1ccc([N+](=O)[O-])cc1)c1ccccc1,0.0262,0.00033,785,–,–,–
O=C1CC(c2ccccc2)CC(=O)O1,0.0034,0.0034,–,–,–,–
O=C(CCc1ccccc1)Oc1ccc([N+](=O)[O-])cc1,0.25,0.25,–,–,–,–
COC(=O)CC(CC(=O)Oc1ccc([N+](=O)[O-])cc1)c1ccccc1 (stereo not given),0.039,0.0008,49,–,–,–
O=C(CC(NC(=O)c1ccccc1)c1ccccc1)Oc1ccc([N+](=O)[O-])cc1 (stereo not given),0.5,0.000417,1200,–,–,–
CCC(=O)NC(CC(=O)Oc1ccc([N+](=O)[O-])cc1)c1ccccc1 (stereo not given),0.0725,4.83e-05,1500,–,–,–
C=C(C)C[C@@H](CC(=O)Oc1ccc([N+](=O)[O-])cc1)c1ccccc1,0.00287,–,3,–,–,–
O=CNC(CC(=O)Oc1ccc([N+](=O)[O-])cc1)c1ccccc1 (stereo not given),0.0597,0.00065,92,–,–,–
C=C(C)C[C@H](CC(=O)Oc1ccc([N+](=O)[O-])cc1)c1ccccc1,–,0.00112,3,–,–,–
O=C(CC(NC(=O)C(F)(F)F)c1ccccc1)Oc1ccc([N+](=O)[O-])cc1 (stereo not given),0.000105,0.000105,–,–,–,–
NC(=O)CC(CC(=O)Oc1ccc([N+](=O)[O-])cc1)c1ccccc1 (stereo not given),0.00257,8.3e-05,31,–,–,–
C=C(C)CC(CC(=O)Oc1ccc([N+](=O)[O-])cc1)c1ccccc1 (stereo not given),0.0027,0.0027,–,–,–,–
C=C1C[C@H](c2ccccc2)CC(=O)O1 (stereo in doubt; 1 (R)),–,4.83e-05,–,12000,51,35
C=C1C[C@H](c2ccccc2)CC(=O)O1 (stereo in doubt; 1 (S)),0.00283,–,59,38000,8,17
